{"source": "ChEMBL document CHEMBL2046381", "about": "“Defining the mechanism of action and enzymatic selectivity of psammaplin A against its epigenetic targets” (J Med Chem, 2012)", "key": {"[1]": {"molecular_target": "T1, Histone deacetylase-like amidohydrolase (Alcaligenes sp. (strain DSM 11172) (Bordetella sp. (strain FB188)), UniProt Q70I53)", "T1 sequence (Q70I53 whole entry)": "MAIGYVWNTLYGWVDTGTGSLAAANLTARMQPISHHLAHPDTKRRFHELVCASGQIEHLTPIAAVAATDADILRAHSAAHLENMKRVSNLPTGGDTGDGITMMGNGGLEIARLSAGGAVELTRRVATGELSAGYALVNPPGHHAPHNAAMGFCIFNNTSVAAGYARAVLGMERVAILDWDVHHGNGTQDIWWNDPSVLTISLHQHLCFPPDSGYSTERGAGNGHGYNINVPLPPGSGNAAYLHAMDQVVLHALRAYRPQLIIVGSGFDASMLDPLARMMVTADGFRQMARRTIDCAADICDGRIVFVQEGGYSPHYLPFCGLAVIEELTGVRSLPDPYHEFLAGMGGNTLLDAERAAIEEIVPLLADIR", "test": "Inhibition of Bordetella sp. (strain FB188) N-terminus His-tagged HDAH expressed in Escherichia coli BL21 (DE3)", "set-up": "species or system Alcaligenaceae bacterium FB188", "in_short": "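Recombinant N-terminal His6-tagged HDAH from Bordetella strain FB188, expressed in E. coli BL21, purified on zinc-loaded His-Trap column, eluted with 500 mM imidazole, dialyzed into assay buffer (>98% pure by SDS-PAGE). Tested directly against compounds; thiols generated in situ from disulfides with TCEP.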"}, "[2]": {"system": "MCF7", "test": "Selectivity index, ratio of GI50 for human A549 cells to GI50 for human MCF7 cells", "type": "functional"}, "[3]": {"molecular_target": "T2, Histone deacetylase 8 (Homo sapiens, UniProt Q9BY41)", "T2 sequence (Q9BY41 whole entry)": "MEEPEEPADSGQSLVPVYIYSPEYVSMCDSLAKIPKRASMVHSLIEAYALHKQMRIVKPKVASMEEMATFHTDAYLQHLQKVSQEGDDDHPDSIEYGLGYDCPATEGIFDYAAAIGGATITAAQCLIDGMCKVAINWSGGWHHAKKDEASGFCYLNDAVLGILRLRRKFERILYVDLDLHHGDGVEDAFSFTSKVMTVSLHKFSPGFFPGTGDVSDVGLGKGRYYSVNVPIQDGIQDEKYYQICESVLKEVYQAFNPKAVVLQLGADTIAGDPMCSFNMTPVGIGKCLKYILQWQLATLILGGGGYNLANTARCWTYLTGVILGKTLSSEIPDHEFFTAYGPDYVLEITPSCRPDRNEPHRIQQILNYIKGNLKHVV", "test": "Inhibition of human recombinant HDAC8 using Boc-lys(Ac)-AMC as substrate preincubated for 20 mins with substrate measured after 60 mins by fluorescence analysis"}, "[4]": {"molecular_target": "T3, Protein deacetylase HDAC6 (Homo sapiens, UniProt Q9UBN7)", "T3 sequence (Q9UBN7 whole entry)": "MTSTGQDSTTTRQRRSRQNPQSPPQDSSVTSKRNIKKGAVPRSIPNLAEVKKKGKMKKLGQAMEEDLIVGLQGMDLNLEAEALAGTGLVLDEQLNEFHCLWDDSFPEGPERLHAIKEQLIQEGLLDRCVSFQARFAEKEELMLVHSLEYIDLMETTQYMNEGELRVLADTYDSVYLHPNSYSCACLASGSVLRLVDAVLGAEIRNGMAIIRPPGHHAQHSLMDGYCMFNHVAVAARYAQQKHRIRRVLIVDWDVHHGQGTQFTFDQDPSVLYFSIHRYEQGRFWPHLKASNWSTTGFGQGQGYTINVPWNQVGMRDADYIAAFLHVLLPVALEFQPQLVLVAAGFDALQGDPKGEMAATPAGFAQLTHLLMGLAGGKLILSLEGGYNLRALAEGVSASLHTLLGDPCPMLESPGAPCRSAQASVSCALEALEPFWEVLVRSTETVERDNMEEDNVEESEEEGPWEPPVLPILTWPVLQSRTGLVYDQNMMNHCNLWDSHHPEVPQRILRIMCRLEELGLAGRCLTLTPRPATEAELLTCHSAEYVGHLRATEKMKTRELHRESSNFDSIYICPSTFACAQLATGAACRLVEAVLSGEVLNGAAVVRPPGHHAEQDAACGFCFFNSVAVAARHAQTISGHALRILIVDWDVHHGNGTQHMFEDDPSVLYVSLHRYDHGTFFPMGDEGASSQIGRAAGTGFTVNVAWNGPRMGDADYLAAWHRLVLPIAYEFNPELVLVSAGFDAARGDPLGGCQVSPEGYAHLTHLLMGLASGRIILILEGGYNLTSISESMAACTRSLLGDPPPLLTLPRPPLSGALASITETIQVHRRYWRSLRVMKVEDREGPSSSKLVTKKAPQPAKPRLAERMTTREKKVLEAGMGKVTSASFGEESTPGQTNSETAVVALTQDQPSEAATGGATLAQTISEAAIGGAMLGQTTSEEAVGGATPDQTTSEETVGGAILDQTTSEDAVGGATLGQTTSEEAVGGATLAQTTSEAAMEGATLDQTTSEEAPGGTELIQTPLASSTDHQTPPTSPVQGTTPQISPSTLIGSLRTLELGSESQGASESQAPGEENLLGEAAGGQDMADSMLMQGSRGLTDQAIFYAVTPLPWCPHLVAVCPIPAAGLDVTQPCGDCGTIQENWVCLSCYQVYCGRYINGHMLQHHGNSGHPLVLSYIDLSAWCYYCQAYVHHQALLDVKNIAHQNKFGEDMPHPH", "test": "Inhibition of human recombinant HDAC6 using Boc-lys(Ac)-AMC as substrate preincubated for 20 mins with substrate measured after 60 mins by fluorescence analysis"}}, "data": [{"smiles": "N/N=C(\\Cc1ccc(O)c(Br)c1)C(=O)NCCS", "values": [{"measurement": "IC50", "setting": "[1]", "result": 32, "unit": "µM"}, {"measurement": "RatioGI50", "setting": "[2]", "result": 10}, {"measurement": "IC50", "setting": "[3]", "result": 13, "unit": "µM"}, {"measurement": "IC50", "setting": "[4]", "result": 1, "unit": "µM"}]}]}
